In ChEMBL document CHEMBL5724801, “EUbOPEN Chemogenomics Library - Multiplex” (2024):
Several values for one entry are separate records, joined by “and”; a condition that tells them apart may be missing. Equal entries are not always repeated.

Tested on: Fibroblast
Experiment: Multiplex assay against human fibroblast
Format: toxicity, cell-based
Method in brief: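 Live cells carried four stains from seeding: Hoechst33342, BioTracker Green Microtubule Cytoskeleton Dye, MitoTracker Red and Annexin V Alexa Fluor 680. They were imaged on a CQ1 microscope at 37°C and 5% CO2 after compound addition. Using CellPathfinder machine-learning gating, cells were split into Hoechst high-intensity objects or normal cells, normal cells into healthy, pyknosed or fragmented nuclei, and pyknosed cells into mitotic or apoptotic; tubulin, mitochondrial-mass and membrane-permeability phenotypes are per cents of healthy-nucleus cells.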

[1] = 12 h, 1 µM, compound concentration 1 uM
[2] = 12 h, 10 µM, compound concentration 10 uM
[3] = 24 h, 1 µM, compound concentration 1 uM
[4] = 24 h, 10 µM, compound concentration 10 uM
[5] = 48 h, 1 µM, compound concentration 1 uM
[6] = 48 h, 10 µM, compound concentration 10 uM

With Cc1cc(C)c(NC(=O)C2CC3CCC2C3)c(C)c1 (stereo not drawn) the “Population Apoptotic (%)” value [1] was 12% and 10%, the “Population Fragmented Nuclei (%)” value [1] was 14.14% and 5.66% and the “Population Healthy Nuclei (%)” value [1] was 59.69% and 81.76%. For the same molecule, the “Population Hoechst High Intensity Objects (%)” value [1] was 0%, the “Population Membrane Permeable-Phenotype (%)” value [1] was 3.51% and 5.38% and the “Population Mitochondria Different-Phenotype (%)” value [1] was 7.02% and 6.92%. For the same molecule, the “Population Mitotic Cells (%)” value [1] was 88% and 90%, the “Population Normal (%)” value [1] was 100% and the “Population Pyknosed Nuclei (%)” value [1] was 26.18% and 12.58%. The “Population Tubulin-Different-Phenotype (%)” value [1] was 12.28% and 22.31%, the “Total Cell Count” value [1] was 191 and 159 and the “Population Apoptotic (%)” value [2] was 10% and 7.69%. For the same molecule, the “Population Fragmented Nuclei (%)” value [2] was 12.88% and 9.48%, the “Population Healthy Nuclei (%)” value [2] was 62.58% and 78.2% and the “Population Hoechst High Intensity Objects (%)” value [2] was 0%. The “Population Membrane Permeable-Phenotype (%)” value [2] was 3.92% and 3.64%, the “Population Mitochondria Different-Phenotype (%)” value [2] was 10.78% and 7.27% and the “Population Mitotic Cells (%)” value [2] was 90% and 92.31%. For the same molecule, the “Population Normal (%)” value [2] was 100%, the “Population Pyknosed Nuclei (%)” value [2] was 24.54% and 12.32% and the “Population Tubulin-Different-Phenotype (%)” value [2] was 11.76% and 19.39%. The “Total Cell Count” value [2] was 163 and 211, the “Population Apoptotic (%)” value [3] was 16.28% and 15.38% and the “Population Fragmented Nuclei (%)” value [3] was 13.89% and 7.5%. The “Population Healthy Nuclei (%)” value [3] was 66.2% and 84.38%, the “Population Hoechst High Intensity Objects (%)” value [3] was 0% and the “Population Membrane Permeable-Phenotype (%)” value [3] was 9.09% and 3.7%. The “Population Mitochondria Different-Phenotype (%)” value [3] was 5.59% and 6.67%, the “Population Mitotic Cells (%)” value [3] was 83.72% and 84.62% and the “Population Normal (%)” value [3] was 100%. The “Population Pyknosed Nuclei (%)” value [3] was 19.91% and 8.12%, the “Population Tubulin-Different-Phenotype (%)” value [3] was 12.59% and 16.3% and the “Total Cell Count” value [3] was 216 and 160. The “Population Apoptotic (%)” value [4] was 9.38% and 12%, the “Population Fragmented Nuclei (%)” value [4] was 8.88% and 6.07% and the “Population Healthy Nuclei (%)” value [4] was 72.19% and 82.24%. For the same molecule, the “Population Hoechst High Intensity Objects (%)” value [4] was 0%, the “Population Membrane Permeable-Phenotype (%)” value [4] was 7.38% and 2.84% and the “Population Mitochondria Different-Phenotype (%)” value [4] was 7.38% and 8.52%. For the same molecule, the “Population Mitotic Cells (%)” value [4] was 90.62% and 88%, the “Population Normal (%)” value [4] was 100% and the “Population Pyknosed Nuclei (%)” value [4] was 18.93% and 11.68%. The “Population Tubulin-Different-Phenotype (%)” value [4] was 22.13% and 22.73%, the “Total Cell Count” value [4] was 169 and 214 and the “Population Apoptotic (%)” value [5] was 30.77% and 13.33%. For the same molecule, the “Population Fragmented Nuclei (%)” value [5] was 8.78% and 7.14%, the “Population Healthy Nuclei (%)” value [5] was 84.88% and 83.12% and the “Population Hoechst High Intensity Objects (%)” value [5] was 0%. For the same molecule, the “Population Membrane Permeable-Phenotype (%)” value [5] was 1.15% and 5.47%, the “Population Mitotic Cells (%)” value [5] was 69.23% and 86.67% and the “Population Normal (%)” value [5] was 100%. The “Population Pyknosed Nuclei (%)” value [5] was 6.34% and 9.74%, the “Population Tubulin-Different-Phenotype (%)” value [5] was 8.62% and 19.53% and the “Total Cell Count” value [5] was 205 and 154. For the same molecule, the “Population Apoptotic (%)” value [6] was 50% and 17.65%, the “Population Fragmented Nuclei (%)” value [6] was 9.04% and 4.07% and the “Population Healthy Nuclei (%)” value [6] was 87.77% and 88.24%. For the same molecule, the “Population Hoechst High Intensity Objects (%)” value [6] was 0%, the “Population Membrane Permeable-Phenotype (%)” value [6] was 1.82% and 2.56% and the “Population Mitochondria Different-Phenotype (%)” value [6] was 10.91% and 6.15%. For the same molecule, the “Population Mitotic Cells (%)” value [6] was 50% and 82.35%, the “Population Normal (%)” value [6] was 100% and the “Population Pyknosed Nuclei (%)” value [6] was 3.19% and 7.69%. For the same molecule, the “Total Cell Count” value [6] was 188 and 221.

With Cc1[nH]nc2ccc(-c3cncc(OCC(N)Cc4c[nH]c5ccccc45)c3)cc12 (stereo not drawn) the “Population Apoptotic (%)” value [1] was 18.11% and 24.66%, the “Population Fragmented Nuclei (%)” value [1] was 16.11% and 10.36% and the “Population Healthy Nuclei (%)” value [1] was 41.28% and 56.76%. The “Population Hoechst High Intensity Objects (%)” value [1] was 0%, the “Population Membrane Permeable-Phenotype (%)” value [1] was 3.25% and 3.97% and the “Population Mitochondria Different-Phenotype (%)” value [1] was 17.07% and 15.08%. For the same molecule, the “Population Mitotic Cells (%)” value [1] was 81.89% and 75.34%, the “Population Normal (%)” value [1] was 100% and the “Population Pyknosed Nuclei (%)” value [1] was 42.62% and 32.88%. The “Population Tubulin-Different-Phenotype (%)” value [1] was 23.58% and 29.37%, the “Total Cell Count” value [1] was 298 and 222 and the “Population Apoptotic (%)” value [2] was 73.46% and 80.82%. For the same molecule, the “Population Fragmented Nuclei (%)” value [2] was 20.65% and 12.77%, the “Population Healthy Nuclei (%)” value [2] was 11.29% and 2.66% and the “Population Hoechst High Intensity Objects (%)” value [2] was 0% and 0.27%. For the same molecule, the “Population Membrane Permeable-Phenotype (%)” value [2] was 2.86% and 10%, the “Population Mitochondria Different-Phenotype (%)” value [2] was 5.71% and 10% and the “Population Mitotic Cells (%)” value [2] was 26.54% and 19.18%. The “Population Normal (%)” value [2] was 100% and 99.73%, the “Population Pyknosed Nuclei (%)” value [2] was 68.06% and 84.57% and the “Population Tubulin-Different-Phenotype (%)” value [2] was 22.86% and 10%. For the same molecule, the “Total Cell Count” value [2] was 310 and 377, the “Population Apoptotic (%)” value [3] was 27.83% and 30.77% and the “Population Fragmented Nuclei (%)” value [3] was 13.42% and 3.92%. The “Population Healthy Nuclei (%)” value [3] was 47.99% and 64.22%, the “Population Hoechst High Intensity Objects (%)” value [3] was 0% and the “Population Membrane Permeable-Phenotype (%)” value [3] was 0.7% and 2.29%. The “Population Mitochondria Different-Phenotype (%)” value [3] was 10.49% and 14.5%, the “Population Mitotic Cells (%)” value [3] was 72.17% and 69.23% and the “Population Normal (%)” value [3] was 100%. The “Population Pyknosed Nuclei (%)” value [3] was 38.59% and 31.86%, the “Population Tubulin-Different-Phenotype (%)” value [3] was 18.88% and 22.14% and the “Total Cell Count” value [3] was 298 and 204. The “Population Apoptotic (%)” value [4] was 65.94% and 93.38%, the “Population Fragmented Nuclei (%)” value [4] was 25.98% and 13.12% and the “Population Healthy Nuclei (%)” value [4] was 19.69% and 18.55%. For the same molecule, the “Population Hoechst High Intensity Objects (%)” value [4] was 0%, the “Population Membrane Permeable-Phenotype (%)” value [4] was 10% and 14.63% and the “Population Mitochondria Different-Phenotype (%)” value [4] was 6% and 7.32%. The “Population Normal (%)” value [4] was 100%, the “Population Pyknosed Nuclei (%)” value [4] was 54.33% and 68.33% and the “Population Tubulin-Different-Phenotype (%)” value [4] was 24% and 48.78%. The “Total Cell Count” value [4] was 254 and 221, the “Population Apoptotic (%)” value [5] was 32.98% and 38.18% and the “Population Fragmented Nuclei (%)” value [5] was 11.28% and 7.22%. The “Population Healthy Nuclei (%)” value [5] was 53.38% and 64.43%, the “Population Hoechst High Intensity Objects (%)” value [5] was 0% and the “Population Membrane Permeable-Phenotype (%)” value [5] was 0% and 3.2%. For the same molecule, the “Population Mitochondria Different-Phenotype (%)” value [5] was 17.61% and 10.4%, the “Population Mitotic Cells (%)” value [5] was 67.02% and 61.82% and the “Population Normal (%)” value [5] was 100%. For the same molecule, the “Population Pyknosed Nuclei (%)” value [5] was 35.34% and 28.35%, the “Population Tubulin-Different-Phenotype (%)” value [5] was 13.38% and 9.6% and the “Total Cell Count” value [5] was 266 and 194. The “Population Apoptotic (%)” value [6] was 40.43% and 95.45%, the “Population Fragmented Nuclei (%)” value [6] was 31.02% and 56.65% and the “Population Healthy Nuclei (%)” value [6] was 47.22% and 30.64%. The “Population Hoechst High Intensity Objects (%)” value [6] was 0%, the “Population Membrane Permeable-Phenotype (%)” value [6] was 5.88% and 11.32% and the “Population Mitochondria Different-Phenotype (%)” value [6] was 31.37% and 37.74%. For the same molecule, the “Population Normal (%)” value [6] was 100%, the “Population Pyknosed Nuclei (%)” value [6] was 21.76% and 12.72% and the “Population Tubulin-Different-Phenotype (%)” value [6] was 35.29% and 66.04%. For the same molecule, the “Total Cell Count” value [6] was 216 and 173.
